Compounds with a hit are over-represented: about 1% of the library has one in this group of screens.
PDI turbidity: inhibitors of human PDI, primary screen, biochemical, turbidity, single point, plate reader. AID 588391, 2011. PDI insulin aggregation turbidity, A650, 90 min. Protein disulfide-isomerase (Homo sapiens), P07237. inhibition, % at 10 µM. hit rate 0.052% among 350,000;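 active means mean inhibition across replicates of 30% or more, whatever share of single replicates reach that level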
CAL PDZ FP-1: untagged CAL PDZ binding inhibitors, primary screen, biochemical, fluorescence polarization, HTS; Golgi-associated PDZ and coiled-coil motif-containing protein (Homo sapiens), Q9HD26; purified CAL PDZ, TMR-peptide fluorescence polarization, 1 h; inhibition, % at 24.9 µM; hit rate 0.92% among 300,000; AID 602252, 2012;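 active means mean inhibition of at least 30% with at least half of replicates also reaching 30%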;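 further: 0% = DMSO neutral control and 100% = excess unlabeled competitor peptide PRC23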
CAL PDZ FP-2: CAL PDZ peptide-binding inhibitors, primary screen, biochemical, fluorescence polarization, Cer-tagged CAL PDZ, HTS. Golgi-associated PDZ and coiled-coil motif-containing protein (Homo sapiens), Q9HD26. purified CAL PDZ, TMR-peptide fluorescence polarization, 1 h. inhibition, % at 20 µM. hit rate 0.02% among 330,000. AID 504414, 2011;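 active means highest replicate inhibition of at least 40%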;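 further: plate controls were DMSO neutral control wells for no effect and unlabeled competitor peptide control wells for full effect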
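System: tagged CAL PDZ domain. Schedule: 1 h room-temperature incubation prior to read. Signal: fluorescence polarization (mP). Measure: percent inhibition from loss of millipolarization.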
RAD54 branch: inhibitors of human RAD54 branch migration, primary screen, biochemical, fluorescence, single point | RAD54 Holliday junction branch migration, FAM/BHQ fluorescence | inhibition, % at 10.4 µM | hit rate 0.14% among 360,000;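 active means mean normalized replicate activity at least 40 and at least half of replicates scoring 40 or more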;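 further: 0% = median of neutral control wells and 100% = median of positive control wells; inhibitors cause a drop in the FAM fluorescence signal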
ERp5 inh: inhibitors of ERp5-driven insulin aggregation, primary screen, biochemical, turbidity, absorbance 650 nm, single point | Protein disulfide-isomerase A6 (Homo sapiens), Q15084 | 90 min | inhibition, % at 9.99 µM | hit rate 0.05% among 350,000 | AID 651711, 2012;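 active means mean replicate inhibition above about 25%, with every replicate also reaching it, limit read from the data, passing the limit was not always enough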
RAD52 anneal inh: RAD52 DNA annealing inhibitors, primary screen, biochemical, FRET, single point, set 2 | DNA repair protein RAD52 homolog (Homo sapiens), P43351 | recombinant RAD52 DNA annealing, FRET fluorescence | inhibition, % at 18.7 µM | hit rate 0.46% among 360,000;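 active means every replicate showing at least 50% inhibition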
Target sequence (P43351 whole entry, looked up): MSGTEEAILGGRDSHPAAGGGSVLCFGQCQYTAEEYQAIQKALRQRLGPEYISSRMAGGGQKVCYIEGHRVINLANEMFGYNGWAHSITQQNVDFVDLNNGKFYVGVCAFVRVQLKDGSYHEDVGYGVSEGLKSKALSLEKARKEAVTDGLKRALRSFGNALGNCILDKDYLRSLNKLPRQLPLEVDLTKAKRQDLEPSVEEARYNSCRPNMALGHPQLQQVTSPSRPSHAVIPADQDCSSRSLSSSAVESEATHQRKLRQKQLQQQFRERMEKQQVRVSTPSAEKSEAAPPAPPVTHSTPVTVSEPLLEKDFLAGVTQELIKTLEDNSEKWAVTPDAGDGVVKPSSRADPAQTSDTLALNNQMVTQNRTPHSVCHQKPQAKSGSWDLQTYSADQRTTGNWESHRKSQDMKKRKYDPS
Starred values were filed as active, the others as inactive.

How did CC(C)(C)N(C(=O)Cn1nnc(-c2ccc(F)cc2)n1)C(C(=O)NC1CCCC1)c1ccncc1 (centres undefined) do in these assays?
PDI turbidity: 3.2; CAL PDZ FP-1: 36.1*; CAL PDZ FP-2: -1.4

What do the screens show for `Cc1ccc(C)c(-n2cc(CNCCc3cnccn3)c(-c3ccccc3)n2)c1`?
PDI turbidity: -1.9; CAL PDZ FP-1: 52.8*; CAL PDZ FP-2: -0.9; ERp5 inh: 6.1; RAD52 anneal inh: -66.5

How did Cc1nc(SCC(=O)N2CCN(C(=O)c3ccco3)CC2)c2c(C)c(C)sc2n1 do in these assays?
PDI turbidity: 6.7; CAL PDZ FP-1: 30.9*; RAD54 branch: -1.8

How did COc1ccc(OCC(=O)Nc2ccccc2C(=O)N2CCOCC2)cc1 do in these assays?
PDI turbidity: -1.9; CAL PDZ FP-1: 51.2*; CAL PDZ FP-2: 18.9; RAD54 branch: -1.5; ERp5 inh: 4.4; RAD52 anneal inh: -18.4

Results for CN(C)C(=O)C[C@@H]1CC[C@@H]2[C@@H](COc3ccc(NC(=O)C4CCCC4)cc3C(=O)N2C)O1 ?
ERp5 inh: 7.4; RAD52 anneal inh: -2.8

Results for CCN(CC)CC(=O)Nn1c(C)nc2c(ncn2-c2ccccc2)c1=O ?
PDI turbidity: 12.7; CAL PDZ FP-1: 51.4*; CAL PDZ FP-2: -0.3; ERp5 inh: 0.9; RAD52 anneal inh: -5.3

How did CC(=O)C1=C(C)NC(=S)NC1c1cc([N+](=O)[O-])ccc1O (centres undefined) do in these assays?
PDI turbidity: -3.0; CAL PDZ FP-1: 64.5*; CAL PDZ FP-2: 2.4; RAD54 branch: -4.7; ERp5 inh: 3.3; RAD52 anneal inh: -13.7

Results for C[C@H](CO)N1C[C@H](C)[C@H](CN(C)Cc2ccccc2)OCCCC[C@H](C)Oc2ccc(NS(=O)(=O)c3ccc(Cl)cc3)cc2C1=O ?
RAD54 branch: -1.7; ERp5 inh: 1.4; RAD52 anneal inh: 51.9*

Results for C[C@@H]1CN([C@H](C)CO)C(=O)c2cc(-c3cncnc3)cnc2O[C@H]1CN(C)C(=O)Cc1ccccn1 ?
RAD54 branch: 3.9; ERp5 inh: 1.6; RAD52 anneal inh: 5.1

Results for O=C(C1CC1)N1C[C@@H]2N[C@H](C1)C2c1ccc(-c2ccccc2F)cc1 (some centres undefined) ?
ERp5 inh: 2.2; RAD52 anneal inh: 25.3

Results for CC(C)c1nc2cc(C(=O)N(C)C3CCOCC3)ccc2o1 ?
PDI turbidity: 10.3; CAL PDZ FP-1: 43.5*; CAL PDZ FP-2: -1.0; RAD54 branch: 4.1; ERp5 inh: 2.5; RAD52 anneal inh: 0.7

What do the screens show for `Cc1ccc(N2CCN(CCCN3C(=O)C4CCCN4C3=O)CC2)cc1` (centres undefined)?
PDI turbidity: -0.1; CAL PDZ FP-1: 51.7*; CAL PDZ FP-2: 0.0; ERp5 inh: 3.2; RAD52 anneal inh: 2.4

Results for O=C(COC(=O)C1CC1)NCCc1ccccc1 ?
PDI turbidity: 7.7; CAL PDZ FP-1: -2.3; CAL PDZ FP-2: -1.6; RAD54 branch: 2.5; ERp5 inh: -0.2; RAD52 anneal inh: -8.4

Results for CCCNC(=O)Nc1ccc2c(c1)OC[C@@H](C)N(Cc1ccccc1)C[C@@H](C)[C@H](OC)CN(C)C2=O ?
RAD54 branch: 0.9; ERp5 inh: 6.7; RAD52 anneal inh: 6.9

What do the screens show for `COCCNC(=O)c1cc2c(=O)n(C)c3ccccc3c2n1C`?
CAL PDZ FP-1: 2.6; CAL PDZ FP-2: 0.3; RAD54 branch: -4.9; ERp5 inh: -1.5; RAD52 anneal inh: -12.6

How did CC=Cc1ccc2n(c1=O)C[C@H]1[C@H](CO)[C@@H](C(=O)NCc3ccncc3)N(Cc3ccncc3)[C@@H]21 (mixture of isomers) do in these assays?
RAD54 branch: -4.4; ERp5 inh: 5.5; RAD52 anneal inh: -75.5

What do the screens show for `COCCCNC(=O)c1cc2c(=O)n(C)c3ccccc3c2n1C`?
CAL PDZ FP-2: 1.2; RAD54 branch: 13.9; ERp5 inh: -1.4; RAD52 anneal inh: -21.0

What do the screens show for `CC(C)Cn1c(N)c(C(=O)COC(=O)c2cnc(Cl)c(Cl)c2)c(=O)n(C)c1=O`?
PDI turbidity: 7.9; CAL PDZ FP-1: -10.0; CAL PDZ FP-2: -0.7; ERp5 inh: 7.3; RAD52 anneal inh: -11.8

How did COC(=O)c1cc(C)nc2c1C(=O)C(=O)C=C2N1CCOCC1 do in these assays?
PDI turbidity: 2.3; CAL PDZ FP-1: -5.4; CAL PDZ FP-2: 0.7; RAD54 branch: 8.7; ERp5 inh: 62.8*; RAD52 anneal inh: 13.0

Results for COc1cc(/C=N\NC(=O)c2ccc(-c3ccccc3)cc2)cc(Br)c1O ?
PDI turbidity: 7.8; CAL PDZ FP-1: -1.7; CAL PDZ FP-2: -1.5; RAD54 branch: 8.9; ERp5 inh: 2.0; RAD52 anneal inh: -0.4

How did COc1ccc(NC(=O)N2CCCCN3[C@H](CO)[C@@H](c4ccc(C5=CCCC5)cc4)[C@@H]3C2)cc1 do in these assays?
RAD54 branch: -0.1; ERp5 inh: 1.5; RAD52 anneal inh: 21.6

What do the screens show for `O=C(c1cc(Cl)ccc1F)N1CCCC(Nc2ccc3c(c2)OCCO3)C1` (centres undefined)?
PDI turbidity: -10.2; CAL PDZ FP-1: 36.8*; CAL PDZ FP-2: 0.5; RAD54 branch: 11.1; ERp5 inh: -0.8; RAD52 anneal inh: -13.6

How did CCOC(=O)C1CCCN(C(c2ccccn2)c2c(C)[nH]c3ccccc23)C1 (centres undefined) do in these assays?
PDI turbidity: -11.3; CAL PDZ FP-1: 119.3*; CAL PDZ FP-2: -1.7; ERp5 inh: -3.0; RAD52 anneal inh: -17.2

How did CN(C)c1ccc2c(c1)[C@@H]1C[C@@H](CC(=O)NCc3cccc(F)c3)O[C@@H](CO)[C@@H]1O2 do in these assays?
RAD54 branch: -9.4; ERp5 inh: 11.8; RAD52 anneal inh: -24.3

What do the screens show for `CCCNC(=O)Nc1ccc2c(c1)C(=O)N(C)[C@@H]1CC[C@@H](CC(=O)OC)O[C@@H]1CO2`?
RAD54 branch: 10.6; ERp5 inh: -3.7; RAD52 anneal inh: -8.0

Results for COCCNC(=O)c1onc(CSc2ccc(F)cc2)c1C(=O)NCCOC ?
PDI turbidity: 18.0; CAL PDZ FP-1: 31.1*; CAL PDZ FP-2: -0.9; RAD54 branch: 6.2; ERp5 inh: 0.8; RAD52 anneal inh: -11.7

What do the screens show for `CCN1[C@@H]2c3ccc(-c4cccnc4)c(=O)n3C[C@H]1[C@H](CO)[C@H]2C(=O)NC1CCCC1`?
ERp5 inh: -3.9; RAD52 anneal inh: -29.1

How did CNC(=O)C1=C[C@H](c2ccc(C(=O)OC)cc2)C[C@H](OCc2ccc(CO)cc2)O1 do in these assays?
RAD54 branch: 4.5; ERp5 inh: 2.5; RAD52 anneal inh: 20.3
